Results as given in ChEMBL document CHEMBL3414471 (J Med Chem, 2015).
Activity calls are given as the source filed them. No cut-off for these calls is given here.

Tests used:
[1] = target: T1, 5-hydroxytryptamine receptor 2C (Homo sapiens, UniProt P28335); experiment: Agonist activity at human 5-HT2C receptor expressed in HEK293 cells assessed as calcium flux by FLIPR assay; assay type: functional, cell-based
T1 sequence (P28335 whole entry): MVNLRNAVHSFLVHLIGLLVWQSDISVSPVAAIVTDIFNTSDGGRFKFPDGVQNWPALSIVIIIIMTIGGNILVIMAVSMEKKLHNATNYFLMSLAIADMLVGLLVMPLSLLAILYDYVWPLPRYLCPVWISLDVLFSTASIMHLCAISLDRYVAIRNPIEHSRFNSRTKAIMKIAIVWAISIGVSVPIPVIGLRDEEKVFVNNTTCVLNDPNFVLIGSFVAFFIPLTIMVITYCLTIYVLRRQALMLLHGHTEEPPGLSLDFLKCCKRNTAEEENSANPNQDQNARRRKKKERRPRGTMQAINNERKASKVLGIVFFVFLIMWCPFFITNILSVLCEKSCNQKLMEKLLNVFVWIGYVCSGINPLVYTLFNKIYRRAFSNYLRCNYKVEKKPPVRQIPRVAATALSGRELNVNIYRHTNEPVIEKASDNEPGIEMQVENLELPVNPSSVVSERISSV

[2] = target: T2, 5-hydroxytryptamine receptor 2C (Homo sapiens) (UniProt P28335); experiment: Agonist activity at human 5-HT2C receptor expressed in HEK293 cells assessed as calcium flux by FLIPR assay relative to 5-HT; assay type: functional, cell-based
T2 sequence (whole entry): T1 sequence (P28335 whole entry)
How it was run: (§1)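 Flp-In-293 cells stably expressing human 5-HT2A, 5-HT2B or 5-HT2C-INI; grown 24–48 h in DMEM/10% dialyzed FBS, plated on poly-L-Lys at 12000 cells/well in 1% dialyzed FBS for 24 h. Loaded 1 h at 37 °C with calcium dye in HBSS, 20 mM Hepes pH 7.40, 2.5 mM probenecid.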

[3] = target: T3, 5-hydroxytryptamine receptor 2B (Homo sapiens, UniProt P41595); experiment: Agonist activity at human 5-HT2B receptor expressed in HEK293 cells assessed as calcium flux by FLIPR assay; assay type: functional, cell-based
[4] = target: T3, 5-hydroxytryptamine receptor 2B; experiment: Agonist activity at human 5-HT2B receptor expressed in HEK293 cells assessed as calcium flux by FLIPR assay relative to 5-HT; assay type: functional, cell-based; how it was run: as §1
[5] = target: T4, 5-hydroxytryptamine receptor 2A (Homo sapiens, UniProt P28223); experiment: Agonist activity at human 5-HT2A receptor expressed in HEK293 cells assessed as calcium flux by FLIPR assay; assay type: functional, cell-based
[6] = target: T4, 5-hydroxytryptamine receptor 2A; experiment: Agonist activity at human 5-HT2A receptor expressed in HEK293 cells assessed as calcium flux by FLIPR assay relative to 5-HT; assay type: functional, cell-based; how it was run: as §1
[7] = target: T4, 5-hydroxytryptamine receptor 2A; experiment: Agonist activity at human 5-HT2A receptor expressed in HEK293 cells assessed as calcium flux at 10 uM by FLIPR assay; assay type: functional, cell-based
How it was run: (§2)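 Flp-In-293 cells stably expressing human 5-HT2A, 5-HT2B or 5-HT2C-INI, grown in DMEM with 10% dialyzed FBS, then plated for 24 h in 1% dialyzed FBS. Cells were loaded 1 h at 37 °C with calcium dye in Hepes-buffered HBSS, pH 7.40, containing 2.5 mM probenecid. FLIPR read 10 s baseline, then 120 s after drug addition.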

[8] = target: T3, 5-hydroxytryptamine receptor 2B; experiment: Agonist activity at human 5-HT2B receptor expressed in HEK293 cells assessed as calcium flux at 10 uM by FLIPR assay; assay type: functional, cell-based; how it was run: as §2
[9] = target: T2, 5-hydroxytryptamine receptor 2C (Homo sapiens); experiment: Agonist activity at human 5-HT2C receptor expressed in HEK293 cells assessed as calcium flux at 10 uM by FLIPR assay; assay type: functional, cell-based; how it was run: as §2
[10] = target: T3, 5-hydroxytryptamine receptor 2B; experiment: Agonist activity at 5HT2B receptor (unknown origin) relative to control; how it was run: as §1
[11] = Permeability from apical to basolateral side in human Caco2 cells at pH 7.4; assay type: ADME, cell-based; settings: caco-2, pH 7.4
How it was run: (§3)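 Caco-2 monolayer permeability measured A–B and B–A in pH 7.4 buffer, reported as ×10−6 cm/s; A–B/B–A ratio derived from these.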

[12] = Permeability from basolateral to apical side in human Caco2 cells at pH 7.4; assay type: ADME, cell-based; settings: caco-2, pH 7.4; how it was run: as §3
Liver microsome = experiment: Metabolic stability in human liver microsomes; assay type: ADME
How it was run: (§4)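 Incubation with human or CD-1 mouse liver microsomes for 1 h; stability expressed as % parent compound remaining.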

Liver = experiment: Metabolic stability in mouse liver microsomes; assay type: ADME; how it was run: as §4
[13] = target: Voltage-gated inwardly rectifying potassium channel KCNH2 (Homo sapiens, UniProt Q12809); experiment: Inhibition of human ERG channel expressed in CHO cells by patch clamp method; assay type: cell-based
Salmonella typhimurium [14] = experiment: Mutagenic activity in Salmonella typhimurium TA98 at 10 to 100 uM by ames test; assay type: toxicity, organism-based; settings: salmonella enterica subsp. enterica serovar typhimurium
How it was run: (§5)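 Ames fluctuation test in Salmonella strains TA98, TA100, TA1535 and TA1537, with and without S9, at 10, 50 and 100 µM; scored negative or positive.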

Salmonella typhimurium [15] = experiment: Mutagenic activity in Salmonella typhimurium TA98 at 10 to 100 uM by ames test in presence of S9 mixture; assay type: toxicity, organism-based; settings: salmonella enterica subsp. enterica serovar typhimurium; how it was run: as §5
Salmonella typhimurium [16] = experiment: Mutagenic activity in Salmonella typhimurium TA100 at 10 to 100 uM by ames test; assay type: toxicity, organism-based; settings: salmonella enterica subsp. enterica serovar typhimurium; how it was run: as §5
Salmonella typhimurium [17] = experiment: Mutagenic activity in Salmonella typhimurium TA100 at 10 to 100 uM by ames test in presence of S9 mixture; assay type: toxicity, organism-based; settings: salmonella enterica subsp. enterica serovar typhimurium; how it was run: as §5
Salmonella typhimurium [18] = experiment: Mutagenic activity in Salmonella typhimurium TA1535 at 10 to 100 uM by ames test; assay type: toxicity, organism-based; settings: salmonella enterica subsp. enterica serovar typhimurium; how it was run: as §5
Salmonella typhimurium [19] = experiment: Mutagenic activity in Salmonella typhimurium TA1535 at 10 to 100 uM by ames test in presence of S9 mixture; assay type: toxicity, organism-based; settings: salmonella enterica subsp. enterica serovar typhimurium; how it was run: as §5
Salmonella typhimurium [20] = experiment: Mutagenic activity in Salmonella typhimurium TA1537 at 10 to 100 uM by ames test; assay type: toxicity, organism-based; settings: salmonella enterica subsp. enterica serovar typhimurium; how it was run: as §5
Salmonella typhimurium [21] = experiment: Mutagenic activity in Salmonella typhimurium TA1537 at 10 to 100 uM by ames test in presence of S9 mixture; assay type: toxicity, organism-based; settings: salmonella enterica subsp. enterica serovar typhimurium; how it was run: as §5
[22] = Plasma protein binding in human at 10 uM; assay type: ADME, cell-free
How it was run: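 Human plasma protein binding determined at 10 µM compound, expressed as % bound.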

T3 sequence (P41595 whole entry): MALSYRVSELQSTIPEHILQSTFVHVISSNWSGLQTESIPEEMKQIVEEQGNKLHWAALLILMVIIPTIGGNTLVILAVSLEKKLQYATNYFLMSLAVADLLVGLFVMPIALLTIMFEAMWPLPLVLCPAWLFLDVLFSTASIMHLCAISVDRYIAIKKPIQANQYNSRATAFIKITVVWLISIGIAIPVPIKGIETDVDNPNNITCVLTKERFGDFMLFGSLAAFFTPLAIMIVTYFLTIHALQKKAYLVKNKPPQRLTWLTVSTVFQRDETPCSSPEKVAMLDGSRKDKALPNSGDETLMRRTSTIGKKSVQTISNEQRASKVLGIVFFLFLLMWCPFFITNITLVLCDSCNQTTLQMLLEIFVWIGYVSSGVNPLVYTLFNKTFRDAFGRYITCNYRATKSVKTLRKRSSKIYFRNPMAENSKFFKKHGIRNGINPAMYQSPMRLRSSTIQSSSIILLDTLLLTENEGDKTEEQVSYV
T4 sequence (P28223 whole entry): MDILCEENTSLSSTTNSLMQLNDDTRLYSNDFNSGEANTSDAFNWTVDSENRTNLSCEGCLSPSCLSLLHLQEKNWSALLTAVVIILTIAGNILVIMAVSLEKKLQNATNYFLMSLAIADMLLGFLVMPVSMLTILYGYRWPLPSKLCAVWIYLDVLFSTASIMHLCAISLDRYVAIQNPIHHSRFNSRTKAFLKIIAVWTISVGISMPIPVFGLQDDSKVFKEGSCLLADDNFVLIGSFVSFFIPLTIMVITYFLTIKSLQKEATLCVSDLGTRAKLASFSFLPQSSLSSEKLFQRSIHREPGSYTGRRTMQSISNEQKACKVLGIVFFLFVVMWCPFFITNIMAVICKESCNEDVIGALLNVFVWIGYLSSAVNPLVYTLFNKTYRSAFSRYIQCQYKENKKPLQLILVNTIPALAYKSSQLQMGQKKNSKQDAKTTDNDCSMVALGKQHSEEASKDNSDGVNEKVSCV
Chain of Voltage-gated inwardly rectifying potassium channel KCNH2 (Q12809 whole entry): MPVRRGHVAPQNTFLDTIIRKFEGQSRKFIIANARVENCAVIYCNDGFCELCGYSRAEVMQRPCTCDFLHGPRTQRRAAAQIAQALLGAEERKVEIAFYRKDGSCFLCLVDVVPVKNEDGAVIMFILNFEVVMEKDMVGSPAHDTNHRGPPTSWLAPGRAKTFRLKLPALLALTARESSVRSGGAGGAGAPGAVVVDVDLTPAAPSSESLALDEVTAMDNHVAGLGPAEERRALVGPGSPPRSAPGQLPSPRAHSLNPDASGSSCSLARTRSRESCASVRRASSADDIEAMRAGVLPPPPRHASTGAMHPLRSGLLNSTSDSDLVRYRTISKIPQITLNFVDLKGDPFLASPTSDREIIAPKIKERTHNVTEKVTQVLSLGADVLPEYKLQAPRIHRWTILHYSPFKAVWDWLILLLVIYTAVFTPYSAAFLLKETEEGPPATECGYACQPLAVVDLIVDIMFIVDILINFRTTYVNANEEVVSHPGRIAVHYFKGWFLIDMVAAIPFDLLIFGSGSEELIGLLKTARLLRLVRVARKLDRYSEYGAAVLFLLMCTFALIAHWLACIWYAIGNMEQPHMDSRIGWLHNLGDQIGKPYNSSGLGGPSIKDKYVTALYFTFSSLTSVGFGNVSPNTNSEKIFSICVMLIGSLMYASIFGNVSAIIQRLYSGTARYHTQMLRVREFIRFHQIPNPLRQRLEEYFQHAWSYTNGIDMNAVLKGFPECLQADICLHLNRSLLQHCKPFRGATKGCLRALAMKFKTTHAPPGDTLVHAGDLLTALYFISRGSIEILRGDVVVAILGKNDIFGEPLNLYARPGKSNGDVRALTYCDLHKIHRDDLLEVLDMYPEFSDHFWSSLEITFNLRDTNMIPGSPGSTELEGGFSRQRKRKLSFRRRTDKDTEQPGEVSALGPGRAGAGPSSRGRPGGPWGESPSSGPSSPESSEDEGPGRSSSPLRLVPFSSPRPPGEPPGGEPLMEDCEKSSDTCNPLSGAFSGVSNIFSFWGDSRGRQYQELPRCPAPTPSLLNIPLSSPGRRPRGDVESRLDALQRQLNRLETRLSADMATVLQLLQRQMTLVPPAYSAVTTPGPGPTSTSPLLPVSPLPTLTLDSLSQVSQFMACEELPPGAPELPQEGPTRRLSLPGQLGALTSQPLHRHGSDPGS

SMILES | EC50 [1] [nM] | Emax [2] [%] | EC50 [3] [µM] | Emax [4] [%] | Activity [7] | further results
C#CCOc1ccc(Cl)cc1[C@H]1C[C@@H]1CN | 63 | 65 | 4.6 | 29 |  | EC50 [5]: 1010 nM; Emax [6]: 21%
CCCOc1ccc(Cl)cc1[C@@H]1C[C@H]1CN | 1230 | 31 | 3 | 21 | inactive | 
CCCCOc1ccc(Cl)cc1[C@@H]1C[C@H]1CN | 683 | 50 |  |  |  | Activity [8]: inactive
NC[C@H]1C[C@@H]1c1cc(Cl)ccc1OCCCF | 206 | 60 | 4.91 | 22 | inactive | 
CSCCOc1ccc(Cl)cc1[C@@H]1C[C@H]1CN | 1760 | 11 |  |  | inactive | Activity [8]: inactive
C=C(F)COc1ccc(Cl)cc1[C@@H]1C[C@H]1CN |  |  | 6.88 | 33 | inactive | Activity [9]: inactive
CCCCOc1ccc(Cl)cc1[C@H]1C[C@@H]1CN | 288 | 33 |  |  |  | Activity [8]: inactive
CCCOc1ccc(F)cc1[C@H]1C[C@@H]1CN | 11 | 88 | 1.99 | 33 |  | EC50 [5]: 1020 nM; Emax [6]: 15%
CCOc1ccc(Cl)cc1[C@@H]1C[C@H]1CN | 646 | 72 | 2.31 | 26 | inactive | 
C=C(F)COc1ccc(F)cc1[C@@H]1C[C@H]1CN | 985 | 62 |  |  | inactive | Activity [8]: inactive
NC[C@@H]1C[C@H]1c1cc(F)ccc1OCCF | 514 | 77 |  |  |  | Activity [8]: inactive; EC50 [5]: 2990 nM; Emax [6]: 20%
CC(C)Oc1ccc(Cl)cc1[C@@H]1C[C@H]1CN | 2480 |  | 5.66 |  |  | 
NC[C@H]1C[C@@H]1c1cc(Cl)ccc1OCC(F)F | 91 | 81 | 0.839 | 27 |  | EC50 [5]: 1810 nM; Emax [6]: 31%
c1cc2c3c(c1)[C@H]1CCC[C@H]1N3CCNC2 |  |  |  |  |  | Emax [10]: 40%
CCOc1ccc(Cl)cc1[C@H]1C[C@@H]1CN | 13 | 91 | 0.086 | 45 |  | EC50 [5]: 1210 nM; Emax [6]: 49%
CC(C)Oc1ccc(Cl)cc1[C@H]1C[C@@H]1CN | 91 |  | 0.997 |  |  | EC50 [5]: 4000 nM
C=CCOc1ccc(Cl)cc1[C@H]1C[C@@H]1CN.O=C(O)C(F)(F)F | 60 | 80 | 2.21 | 32 | inactive | permeability [11]: 35.6 ×10⁻⁶ cm/s; permeability [12]: 9.8 ×10⁻⁶ cm/s; Stability (Liver microsome): 52%; Stability (Liver): 60%; IC50 [13]: 270 nM; Activity (Salmonella typhimurium [14]): Non-toxic; Activity (Salmonella typhimurium [15]): Non-toxic; Activity (Salmonella typhimurium [16]): Non-toxic; Activity (Salmonella typhimurium [17]): Non-toxic; Activity (Salmonella typhimurium [18]): Non-toxic; Activity (Salmonella typhimurium [19]): Non-toxic; Activity (Salmonella typhimurium [20]): Non-toxic; Activity (Salmonella typhimurium [21]): Non-toxic; PPB [22]: 75%

SMILES | EC50 [1] [nM] | Emax [2] [%] | EC50 [3] [µM] | Emax [4] [%] | Activity [7] | further results
CCCOc1ccc(F)cc1[C@@H]1C[C@H]1CN | 296 | 80 | 0.735 | 11 | inactive | 
C=C(C)COc1ccc(Cl)cc1[C@@H]1C[C@H]1CN |  |  | 6.09 | 39 | inactive | Activity [9]: inactive
C=C(F)COc1ccc(F)cc1[C@H]1C[C@@H]1CN | 22 | 91 |  |  |  | Activity [8]: inactive; EC50 [5]: 1670 nM
c1cc2c3c(c1)[C@H]1CCC[C@H]1CN3CCNC2 |  |  |  |  |  | Emax [10]: 50%
NC[C@@H]1C[C@H]1c1cc(Cl)ccc1OCCF | 1130 | 59 | 4.52 | 31 | inactive | 
COCCOc1ccc(Cl)cc1[C@H]1C[C@@H]1CN | 183 | 8 |  |  | inactive | Activity [8]: inactive
CSCCOc1ccc(Cl)cc1[C@H]1C[C@@H]1CN | 244 | 24 |  |  | inactive | Activity [8]: inactive
C=CCOc1ccc(F)cc1[C@@H]1C[C@H]1CN | 157 | 87 |  |  |  | Activity [8]: inactive; EC50 [5]: 697 nM; Emax [6]: 56%
C=C(C)COc1ccc(Cl)cc1[C@H]1C[C@@H]1CN | 212 | 90 | 0.422 | 32 |  | EC50 [5]: 903 nM; Emax [6]: 26%
NC[C@@H]1C[C@H]1c1cc(Cl)ccc1OCC(F)F | 914 | 64 | 1.48 | 30 |  | EC50 [5]: 1300 nM; Emax [6]: 43%
C#CCOc1ccc(Cl)cc1[C@@H]1C[C@H]1CN | 365 | 71 | 4.41 | 30 | inactive | 
C=CCOc1ccc(Cl)cc1[C@@H]1C[C@H]1CN | 737 | 42 | 4.3 | 28 | inactive | 
NC[C@@H]1C[C@H]1c1cc(Cl)ccc1OCCCF | 1260 | 24 | 6.17 | 22 | inactive | 
COCCOc1ccc(Cl)cc1[C@@H]1C[C@H]1CN | 667 | 45 | 5.3 | 32 | inactive | 
NC[C@@H]1C[C@H]1c1cc(Cl)ccc1OCC1CC1 | 1080 | 51 | 3.03 | 32 | inactive | 
C[C@H]1CNCCc2ccc(Cl)cc21 |  |  |  |  |  | Emax [6]: 68%
NC[C@H]1C[C@@H]1c1cc(Cl)ccc1OCC1CC1 | 251 | 75 | 5.01 | 20 | inactive | 
